{"source": "ChEMBL document CHEMBL4732158", "about": "“Bicyclic Ligand-Biased Agonists of S1P: Exploring Side Chain Modifications to Modulate the PK, PD, and Safety Profiles” (J Med Chem, 2021)", "key": {"[1]": {"experiment": "Antimigratory activity against human T cells assessed as inhibition of S1P-induced T cell migration preincubated for 10 mins followed by addition of S1P measured after 120 mins by calcein-AM dye based fluorescence analysis", "type": "functional"}, "[2]": {"experiment": "Cardiotoxicity in human iPSC derived cardiomyocytes assessed as change in heart rate at 1 nM measured over 2 hrs by multi-electrode array relative to control", "type": "toxicity, cell-based", "details": "stem cell-derived cardiomyocyte, 0.001 µM", "method_in_brief": "(§1)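 Phosphate metabolite of each compound prepared and tested on cultured human induced pluripotent stem cell-derived cardiomyocytes at 1 and 10 nM; beat rate change averaged over three or more replicates per concentration unless noted (some n = 2).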"}, "[3]": {"experiment": "Drug metabolism in Lewis rat blood assessed as parent compound concentration at 0.5 mg/kg, po measured at 4 hrs by LC-MS/MS analysis", "type": "ADME, organism-based", "details": "in vivo, 0.5 mg/kg, 4 h, BLD = below limit of detection", "method_in_brief": "(§2)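 Lewis rats (n = 2−4) dosed orally at 0.5, 1, 2 or 5 mg/kg; blood parent and phosphate metabolite concentrations and lymphocyte counts taken 4 and 24 h post-dose; phosphate-to-parent ratio from 24 h levels; significance versus vehicle by ANOVA with Dunnett's test.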"}, "[4]": {"experiment": "Cardiotoxicity in human iPSC derived cardiomyocytes assessed as change in heart rate at 10 nM measured over 2 hrs by multi-electrode array relative to control", "type": "toxicity, cell-based", "details": "stem cell-derived cardiomyocyte, 0.01 µM", "method_in_brief": "as §1"}, "[5]": {"experiment": "Reduction in circulating lymphocytes count in Lewis rat at 0.5 mg/kg, po measured at 4 hrs by hematology analyzer based analysis", "type": "ADME, organism-based", "set-up": "scale not given: the % may be the effect or the level left", "details": "in vivo", "method_in_brief": "as §2"}, "[6]": {"experiment": "Drug metabolism in Lewis rat blood assessed as parent compound concentration at 0.5 mg/kg, po measured at 24 hrs by LC-MS/MS analysis", "type": "ADME, organism-based", "method_in_brief": "as §2"}, "[7]": {"experiment": "Reduction in circulating lymphocytes count in Lewis rat at 0.5 mg/kg, po measured at 24 hrs by hematology analyzer based analysis", "type": "ADME, organism-based", "set-up": "scale not given: the % may be the effect or the level left", "details": "in vivo", "method_in_brief": "as §2"}, "[8]": {"experiment": "Reduction in circulating lymphocytes count in Lewis rat at 5 mg/kg, po measured at 24 hrs by hematology analyzer based analysis", "type": "ADME, organism-based", "set-up": "scale not given: the % may be the effect or the level left", "details": "in vivo", "method_in_brief": "(§3)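 Lewis rats (n = 2−4) dosed orally; whole-blood lymphocyte counts taken 4 h and 24 h after dosing and reduction expressed versus vehicle-treated rats. Significance by ANOVA with Dunnett's test (p < 0.05 vs vehicle). Blood levels of parent and phosphate metabolite measured at the same time points in this PK/PD screen.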"}, "[9]": {"experiment": "Drug concentration in Lewis rat blood assessed as concentration of parent compound at 5 mg/kg, po measured at 24 hrs by LC-MS/MS analysis", "type": "ADME, organism-based", "details": "for concentration at 24 h: Lewis, blood, read-out: Ct", "method_in_brief": "as §2"}, "Rattus norvegicus [10]": {"system": "Rattus norvegicus", "experiment": "Reduction in circulating lymphocytes count in Lewis rat at 5 mg/kg, po measured at 4 hrs by hematology analyzer based analysis", "type": "functional", "set-up": "scale not given: the % may be the effect or the level left", "method_in_brief": "as §3"}, "[11]": {"experiment": "Pulmonary toxicity in Lewis rat assessed as fold elevation of BAL protein content at 5 mg/kg, po by chemistry analyzer based analysis relative to control", "type": "organism-based", "details": "in vivo", "method_in_brief": "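Lewis rats dosed orally; bronchoalveolar lavage protein measured at study end, expressed as fold over vehicle control.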"}, "[12]": {"experiment": "Drug concentration in Lewis rat blood assessed as concentration of parent compound at 5 mg/kg, po measured at 4 hrs by LC-MS/MS analysis", "type": "ADME, organism-based", "details": "read-out: Ct", "method_in_brief": "as §2"}, "[13]": {"molecular_target": "T1, Sphingosine 1-phosphate receptor 1 (Homo sapiens, UniProt P21453)", "T1 sequence (P21453 whole entry)": "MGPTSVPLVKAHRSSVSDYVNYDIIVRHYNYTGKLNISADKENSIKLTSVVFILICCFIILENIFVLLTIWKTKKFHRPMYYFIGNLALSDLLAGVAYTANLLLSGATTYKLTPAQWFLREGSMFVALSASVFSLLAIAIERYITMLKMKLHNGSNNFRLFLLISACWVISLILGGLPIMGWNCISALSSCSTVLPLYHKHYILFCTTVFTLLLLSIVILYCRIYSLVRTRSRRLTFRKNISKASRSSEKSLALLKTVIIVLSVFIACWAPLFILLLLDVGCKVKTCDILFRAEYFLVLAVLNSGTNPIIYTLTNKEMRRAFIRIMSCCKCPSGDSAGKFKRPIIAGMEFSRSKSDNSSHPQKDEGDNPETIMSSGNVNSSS", "experiment": "Displacement of [33P]-SIP from human recombinant S1P1 expressed in CHO cell membranes measured after 45 mins by TopCount scintillation counting method", "set-up": "species or system Cell membrane"}, "[14]": {"molecular_target": "T1, Sphingosine 1-phosphate receptor 1", "experiment": "Agonist activity at human recombinant S1P1 expressed in CHO cells assessed as stimulation of ERK phosphorylation incubated for 7 mins by microplate reader analysis", "type": "cell-based"}, "[15]": {"molecular_target": "Sphingosine 1-phosphate receptor 3 (Homo sapiens, UniProt Q99500)", "sequence (Q99500 whole entry)": "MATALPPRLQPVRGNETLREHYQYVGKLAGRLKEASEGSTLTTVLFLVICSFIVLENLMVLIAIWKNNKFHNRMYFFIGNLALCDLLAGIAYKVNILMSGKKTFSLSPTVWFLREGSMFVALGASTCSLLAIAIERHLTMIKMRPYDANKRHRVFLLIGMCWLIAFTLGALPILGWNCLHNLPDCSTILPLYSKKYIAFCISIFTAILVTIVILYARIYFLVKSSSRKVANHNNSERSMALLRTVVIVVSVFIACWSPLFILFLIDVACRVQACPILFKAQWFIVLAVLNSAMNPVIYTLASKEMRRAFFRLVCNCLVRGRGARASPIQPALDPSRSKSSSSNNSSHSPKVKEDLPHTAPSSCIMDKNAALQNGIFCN", "experiment": "Agonist activity at recombinant human S1P3 expressed in CHO cell membranes assessed as stimulation of [35S]-GTPgammaS binding measured after 45 mins by liquid scintillation counting method", "type": "functional, Membrane"}, "[16]": {"molecular_target": "T1, Sphingosine 1-phosphate receptor 1", "experiment": "Agonist activity at recombinant human S1P1 expressed in CHO cell membranes assessed as stimulation of [35S]-GTPgammaS binding measured after 45 mins by liquid scintillation counting method", "type": "functional, Cell membrane"}, "[17]": {"molecular_target": "T1, Sphingosine 1-phosphate receptor 1", "experiment": "Agonist activity at human recombinant C-terminal GFP-fused S1P1 expressed in CHO cells assessed as induction of receptor internalization incubated for 50 mins by fluorescence based confocal laser scanning microscopic analysis", "type": "cell-based"}, "[18]": {"experiment": "Ratio of drug metabolism in Lewis rat blood assessed as phosphate ester metabolite to parent drug at 5 mg/kg, po measured at 24 hrs by LC-MS/MS analysis", "type": "ADME, organism-based", "details": "in vivo", "method_in_brief": "as §2"}, "[19]": {"experiment": "Reduction in circulating lymphocytes count in Lewis rat at 0.3 mg/kg, po measured at 24 hrs by hematology analyzer based analysis", "type": "ADME, organism-based", "set-up": "scale not given: the % may be the effect or the level left", "details": "in vivo"}, "Rattus norvegicus [20]": {"system": "Rattus norvegicus", "experiment": "Reduction in circulating lymphocytes count in Lewis rat at 0.3 mg/kg, po measured at 4 hrs by hematology analyzer based analysis", "type": "functional", "set-up": "scale not given: the % may be the effect or the level left"}}}
{"smiles": "CCCCCC[C@@H]1CCc2cc([C@H]3CC[C@](N)(COP(=O)(O)O)C3)ccc2C1", "values": [{"measurement": "IC50", "setting": "[1]", "result": 2.5, "unit": "nM"}]}
{"smiles": "CCCCCSC[C@H]1CCc2cc([C@H]3CC[C@](N)(CO)C3)ccc2C1", "values": [{"measurement": "Activity", "setting": "[2]", "result": -29, "unit": "%"}, {"measurement": "Ct", "setting": "[3]", "result": "Bld"}, {"measurement": "Activity", "setting": "[4]", "result": -41, "unit": "%"}, {"measurement": "Activity", "setting": "[5]", "result": 0, "unit": "%"}, {"measurement": "Ct", "setting": "[6]; in vivo, 0.5 mg/kg, 24 h, BLD = below limit of detection", "result": "Bld"}, {"measurement": "Activity", "setting": "[7]", "result": 56, "unit": "%"}]}
{"smiles": "CCCOCCOC[C@@H]1CCc2cc([C@H]3CC[C@](N)(CO)C3)ccc2C1", "values": [{"measurement": "Activity", "setting": "[8]", "result": 70, "unit": "%"}, {"measurement": "concentration at 24 h", "setting": "[9]", "result": 28, "unit": "nM"}, {"measurement": "Activity", "setting": "Rattus norvegicus [10]", "result": 72, "unit": "%"}, {"measurement": "fold change (FC)", "setting": "[11]", "result": 1.4}, {"measurement": "concentration at 4 h", "setting": "[12]", "result": 360, "unit": "nM"}]}
{"smiles": "COCCCCC[C@@H]1CCc2cc([C@H]3CC[C@](N)(COP(=O)(O)O)C3)ccc2C1", "values": [{"measurement": "IC50", "setting": "[13]", "result": 0.016, "unit": "nM"}, {"measurement": "EC50", "setting": "[14]", "result": 2.7, "unit": "nM"}, {"measurement": "EC50", "setting": "[15]", "result": "> 1000", "unit": "nM"}, {"measurement": "EC50", "setting": "[16]", "result": 2.1, "unit": "nM"}, {"measurement": "EC50", "setting": "[17]", "result": 4.9, "unit": "nM"}]}
{"smiles": "CCCCS(=O)(=O)C[C@@H]1CCc2cc([C@H]3CC[C@](N)(CO)C3)ccc2C1", "values": [{"measurement": "Activity", "setting": "[8]", "result": 16, "unit": "%"}, {"measurement": "Ct", "setting": "[9]; in vivo, 5 mg/kg, 24 h, BLD = below limit of detection", "result": "Bld"}, {"measurement": "Activity", "setting": "Rattus norvegicus [10]", "result": 13, "unit": "%"}, {"measurement": "fold change (FC)", "setting": "[11]", "result": 0.8}, {"measurement": "concentration at 4 h", "setting": "[12]", "result": 44, "unit": "nM"}]}
{"smiles": "CCCC[S+]([O-])C[C@@H]1CCc2cc([C@H]3CC[C@](N)(CO)C3)ccc2C1", "note": "(some centres undefined)", "values": [{"measurement": "Activity", "setting": "[8]", "result": 75, "unit": "%"}, {"measurement": "concentration at 24 h", "setting": "[9]", "result": 10, "unit": "nM"}, {"measurement": "Activity", "setting": "Rattus norvegicus [10]", "result": 0, "unit": "%"}, {"measurement": "fold change (FC)", "setting": "[11]", "result": 1.5}, {"measurement": "concentration at 4 h", "setting": "[12]", "result": 109, "unit": "nM"}, {"measurement": "Ratio", "setting": "[18]", "result": 2.3}]}
{"smiles": "CCOCCC[C@H]1CCc2cc([C@H]3CC[C@](N)(COP(=O)(O)O)C3)ccc2C1", "values": [{"measurement": "IC50", "setting": "[13]", "result": 0.04, "unit": "nM"}, {"measurement": "EC50", "setting": "[14]", "result": 5.2, "unit": "nM"}, {"measurement": "EC50", "setting": "[15]", "result": "> 1000", "unit": "nM"}, {"measurement": "EC50", "setting": "[16]", "result": 2.1, "unit": "nM"}, {"measurement": "EC50", "setting": "[17]", "result": 0.4, "unit": "nM"}]}
{"smiles": "C/C=C\\CCC[C@@H]1CCc2cc([C@H]3CC[C@](N)(CO)C3)ccc2C1", "values": [{"measurement": "Activity", "setting": "[19]", "result": 22, "unit": "%"}, {"measurement": "Activity", "setting": "Rattus norvegicus [20]", "result": 0, "unit": "%"}]}
{"smiles": "CCCCCSC[C@@H]1CCc2cc([C@H]3CC[C@](N)(CO)C3)ccc2C1", "values": [{"measurement": "Ct", "setting": "[3]", "result": "Bld"}, {"measurement": "Activity", "setting": "[5]", "result": 0, "unit": "%"}, {"measurement": "concentration at 24 h", "setting": "[6]; Lewis, blood, read-out: Ct", "result": "< 31", "unit": "nM"}, {"measurement": "Activity", "setting": "[7]", "result": 63, "unit": "%"}]}
